ChEMBL document CHEMBL3044548, “Phytotoxic and antimicrobial activities of catechin derivatives” (2004)
≈ marks a conversion by molar mass, not a printed value. Calls of active or inactive are those of the source. No cut-off for these calls is given here.

How the values were obtained:
[1] = tested on: Pectobacterium carotovorum; experiment: Antibacterial activity against Pectobacterium carotovorum after 24 hr by spectrophotometry; format: functional
In short: (§1)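 Bacterial isolates grown overnight at 37 °C to OD600 0.2. 5 µL of suspension incubated with serial dilutions of derivatives (100 to 0.05 µg) from 1 mg/mL DMSO stocks, 37 °C for 24 h. OD600 read; net growth is OD after 24 h minus OD at start. Percent inhibition is (untreated − treated)/untreated × 100. Two separate replicates. DMSO-only controls.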

Pseudomonas fluorescens [2] = experiment: Antibacterial activity against Pseudomonas fluorescens after 24 hr by spectrophotometry; format: functional; in short: as §1
Pseudomonas fluorescens [3] = experiment: Bactericidal activity against Pseudomonas fluorescens at 3.1 ug/ml after 24 hr by BacLight bacterial viability fluorescence assay; format: functional, organism-based
Erwinia amylovora [4] = experiment: Bactericidal activity against Erwinia amylovora at 1.6 ug/ml after 24 hr by BacLight bacterial viability fluorescence assay; format: functional, organism-based
Trichoderma viride = experiment: Antifungal activity against Hypocrea rufa at 12.5 to 25 ug/ml after 96 hr by spectrophotometry; format: functional, organism-based
In short: (§2)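 Spore germination assay. Spores taken from 4-week-old PDA cultures kept in the dark at 24 °C and adjusted to 1 × 10⁵ spores/mL. 100 µL of spores added to serial dilutions of derivatives in PDB, from 1 mg/mL DMSO stocks. Value is the minimum concentration inhibiting germination. DMSO-only controls.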

Penicillium sp. [5] = experiment: Antifungal activity against Penicillium sp. at 12.5 to 25 ug/ml after 96 hr by spectrophotometry; format: functional, organism-based; in short: as §2
Xanthomonas campestris [6] = experiment: Bactericidal activity against Xanthomonas euvesicatoria at 6.3 ug/ml after 24 hr by BacLight bacterial viability fluorescence assay; format: functional, organism-based
Trichoderma reesei = experiment: Antifungal activity against Trichoderma reesei at 12.5 to 25 ug/ml after 96 hr by spectrophotometry; format: functional, organism-based; in short: as §2
Xanthomonas campestris [7] = experiment: Antibacterial activity against Xanthomonas campestris pv. vesicatoria after 24 hr by spectrophotometry; format: functional; in short: as §1
Aspergillus niger [8] = experiment: Antifungal activity against Aspergillus niger at 12.5 to 25 ug/ml after 96 hr by spectrophotometry; format: functional, organism-based; in short: as §2
Erwinia amylovora [9] = experiment: Antibacterial activity against Erwinia amylovora after 24 hr by spectrophotometry; format: functional; in short: as §1
Fusarium oxysporum [10] = experiment: Antifungal activity against Fusarium oxysporum at 12.5 to 25 ug/ml after 96 hr by spectrophotometry; format: functional, organism-based; in short: as §2
[11] = tested on: Pectobacterium carotovorum; experiment: Bactericidal activity against Pectobacterium carotovorum at 3.1 ug/ml after 24 hr by BacLight bacterial viability fluorescence assay; format: functional, organism-based
Arabidopsis thaliana = experiment: Herbicidal activity against Arabidopsis thaliana assessed as shoot growth inhibition at 200 ug/ml after 7 days; format: functional, organism-based
In short: (§3)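 Ten-day-old seedlings were placed in 5 mL liquid MS basal medium and given filter-sterilized compound at 10, 50, 100 or 200 µg mL^-1. Controls received a methanol vehicle. Cultures were kept at 27 ± 2 °C, shaken at 90 rpm, under 24 µmol m^-2 s^-1 light for 7 days. Shoot and root differentiation were given as percent inhibition versus untreated control, mean ± SD, n = 5.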

Centaurea maculosa [12] = experiment: Herbicidal activity against Centaurea maculosa assessed as shoot growth inhibition at 200 ug/ml after 7 days; format: functional, organism-based; in short: as §3
Ocimum basilicum = experiment: Herbicidal activity against Ocimum basilicum assessed as shoot growth inhibition at 200 ug/ml after 7 days; format: functional, organism-based; in short: as §3
Centaurea maculosa [13] = experiment: Herbicidal activity against Centaurea maculosa assessed as inhibition of root differentiation at 200 ug/ml after 7 days; format: functional, organism-based; in short: as §3
Solanum lycopersicum = experiment: Herbicidal activity against Solanum lycopersicum (tomato) assessed as shoot growth inhibition at 200 ug/ml after 7 days; format: functional, organism-based; in short: as §3
Gaillardia aristata = experiment: Herbicidal activity against Gaillardia aristata assessed as shoot growth inhibition at 200 ug/ml after 7 days; format: functional, organism-based; in short: as §3
Fusarium oxysporum [14] = experiment: Antifungal activity against Fusarium oxysporum at 25 ug/ml after 96 hr by spectrophotometry; format: functional, organism-based; in short: as §2
Penicillium sp. [15] = experiment: Antifungal activity against Penicillium sp. at 25 ug/ml after 96 hr by spectrophotometry; format: functional, organism-based
In short: (§4)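 Spores from 4-week-old cultures grown on PDA at 24 °C in the dark were rinsed off in sterile water and adjusted to 1 × 10⁵ spores mL^-1. Spores were incubated with serial dilutions in PDB in 96-well plates at 37 °C under humidity. Controls were DMSO vehicle and (+)-catechin.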

Aspergillus niger [16] = experiment: Antifungal activity against Aspergillus niger at 25 ug/ml after 96 hr by spectrophotometry; format: functional, organism-based; in short: as §4

SMILES | MIC [1] [µg/mL] | MIC (Pseudomonas fluorescens [2]) [µg/mL] | Activity (Pseudomonas fluorescens [3]) | Activity (Erwinia amylovora [4]) | Activity (Trichoderma viride) | Activity (Penicillium sp. [5]) | Activity (Xanthomonas campestris [6]) | Activity (Trichoderma reesei) | MIC (Xanthomonas campestris [7]) [µg/mL] | Activity (Aspergillus niger [8]) | MIC (Erwinia amylovora [9]) [µg/mL] | Activity (Fusarium oxysporum [10]) | Activity [11] | further results
CC1(C)O[C@H]2Cc3c(O)cc(O)cc3O[C@@H]2c2cc(O)c(O)cc21 | 1.6 (≈ 4.84 µM) | 3.1 (≈ 9.38 µM) | Active | Active | inactive | inactive | Active | inactive | 6.3 (≈ 19.1 µM) | inactive | 3.1 (≈ 9.38 µM) | inactive | Active | –
CC1(C)OC2Cc3c(O)cc(O)cc3OC2c2cc(O)c(O)cc21 (racemic) | 12.5 (≈ 37.8 µM) | 12.5 (≈ 37.8 µM) | Active | Active | inactive | inactive | Active | inactive | 12.5 (≈ 37.8 µM) | inactive | 12.5 (≈ 37.8 µM) | inactive | Active | growth inhibition (GI) (Arabidopsis thaliana): Active; growth inhibition (GI) (Centaurea maculosa [12]): Active; growth inhibition (GI) (Ocimum basilicum): Active; inhibition (Centaurea maculosa [13]): Active; growth inhibition (GI) (Solanum lycopersicum): Active; growth inhibition (GI) (Gaillardia aristata): Active
COc1cc(OC)c2c(c1)OC(c1ccc(OC)c(OC)c1)C(O)C2 (racemic) | 6.3 (≈ 18.2 µM) | 12.5 (≈ 36.1 µM) | Active | Active | inactive | inactive | Active | inactive | 12.5 (≈ 36.1 µM) | inactive | 12.5 (≈ 36.1 µM) | inactive | Active | growth inhibition (GI) (Arabidopsis thaliana): Active; growth inhibition (GI) (Centaurea maculosa [12]): Active; growth inhibition (GI) (Ocimum basilicum): Active; inhibition (Centaurea maculosa [13]): Active; growth inhibition (GI) (Solanum lycopersicum): Active; growth inhibition (GI) (Gaillardia aristata): Active
Oc1cc(O)c2c(c1)OC(c1ccc(O)c(O)c1)C(O)C2 (racemic) | – | – | Active | Active | inactive | inactive | Active | inactive | – | inactive | – | inactive | Active | –
CC(=O)Oc1cc(OC(C)=O)c2c(c1)OC(c1ccc(OC(C)=O)c(OC(C)=O)c1)C(OC(C)=O)C2 (racemic) [(+/-)-PENTAACETYLCATECHIN] | 25 (≈ 50 µM) | 12.5 (≈ 25 µM) | Active | Active | inactive | inactive | Active | inactive | 25 (≈ 50 µM) | inactive | 25 (≈ 50 µM) | inactive | Active | –
CC(=O)Oc1cc(OC(C)=O)c2c(c1)O[C@H](c1ccc(OC(C)=O)c(OC(C)=O)c1)[C@@H](OC(C)=O)C2 [CATECHIN PENTAACETATE] | 6.3 (≈ 12.6 µM) | 6.3 (≈ 12.6 µM) | Active | Active | inactive | inactive | Active | inactive | 6.3 (≈ 12.6 µM) | inactive | 6.3 (≈ 12.6 µM) | – | Active | Activity (Fusarium oxysporum [14]): Active
COc1cc(OC)c2c(c1)O[C@H](c1ccc(OC)c(OC)c1)[C@@H](O)C2 [CATECHIN TETRAMETHYLETHER] | 6.3 (≈ 18.2 µM) | 6.3 (≈ 18.2 µM) | Active | Active | inactive | – | Active | inactive | 25 (≈ 72.2 µM) | – | 25 (≈ 72.2 µM) | inactive | Active | Activity (Penicillium sp. [15]): Active; Activity (Aspergillus niger [16]): Active
Oc1cc(O)c2c(c1)O[C@H](c1ccc(O)c(O)c1)[C@@H](O)C2 [CIANIDANOL] | 1.6 (≈ 5.51 µM) | 1.6 (≈ 5.51 µM) | Active | Active | Active | Active | Active | Active | 1.6 (≈ 5.51 µM) | Active | 1.6 (≈ 5.51 µM) | Active | Active | –
